Measured values published in publication PMC9512414 (International Journal of Nanomedicine, 2022).

System: lung tumor
Assay: 18F-FDG PET imaging of Kras metastatic lung cancer patients
Format: in vivo
Conditions: Kras metastatic patients (Stage IV), in relation to control groups
Outline: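 Patients had 18F-FDG PET/CT at baseline before combined test treatment, after three treatment cycles (interim), and after treatment ended (late). Each patient had at least two scans. Images were reconstructed by ordered subset expectation maximization with six iterations and 12 subsets.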

B1: Daclizumab: FDA-approved drug, CD25 inhibitor (antibody, chains of the INN, looked up, V domains shown)
VH: QVQLVQSGAEVKKPGSSVKVSCKASGYTFTSYRMHWVRQAPGQGLEWIGYINPSTGYTEYNQKFKDKATITADESTNTAYMELSSLRSEDTAVYYCARGGGVFDYWGQGTLVTVSS
VL: DIQMTQSPSTLSASVGDRVTITCSASSSISYMHWYQQKPGKAPKLLIYTTSNLASGVPARFSGSGSGTEFTLTISSLQPDDFATYYCHQRSTYPLTFGQGTKVEVK
B1 was tested. Which “tumor burden by comparative 18F-FDG PET imaging” value did it give?
The value was “lower tumor burden”.
